SUMO1-SIM PPI – alters human SUMO1 binding to SIM partners | P63165 | SUMO1 binding to a labelled peptide, TR-FRET, 1 h | inhibition, % at 20 µM | 0.33% of 360,000 active | AID 602429; in the data active = inhibition above about 37%
Target sequence (P63165 whole entry, looked up): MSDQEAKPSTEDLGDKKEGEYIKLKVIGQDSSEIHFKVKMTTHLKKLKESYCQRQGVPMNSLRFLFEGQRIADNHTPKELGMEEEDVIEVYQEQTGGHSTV
DNMT1 block – inhibitors of human DNMT1; P26358; DNMT1 molecular beacon, Hinp1I cleavage, fluorescence; inhibition (reported as % activation of signal), % at 10 µM; 0.83% of 360,000 active; AID 588458; in the data active = inhibition above about 50%
Scp-1 inhibitor – inhibitors of human Scp-1 phosphatase; Q9GZU7; Recombinant Scp1, phosphopeptide, malachite green phosphate absorbance; inhibition, % at 20 µM; 0.88% of 340,000 active; AID 493091;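 active = inhibition above about 50% at 20 µM, limit read from the data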
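Test system – truncated SCP-1 phosphatase (76-261aa) · Reagent – Phosphorylated 17-residue peptide substrate · Incubation – 45 min room-temperature reaction, 5 min colour, 30 min stabiliser · Detection – colorimetric phosphate reagent with accelerator and stabiliser, absorbance at 630 nm · Measure – % inhibition at 20 µM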
STEP inh – inhibitors of human striatal-enriched phosphatase STEP. P54829. recombinant STEP, OMFP fluorogenic substrate, fluorescence. inhibition, % at 20 µM. 0.25% of 360,000 active;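 active = inhibition at 20 µM, scaled per plate between control wells, above about 37%, limit read from the data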
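material = STEP tyrosine phosphatase | reagent = fluorogenic phosphatase substrate OMFP at 25 µM final | doses = single compound dose of 20 µM, 1% DMSO final | schedule = 20 min reaction, room temperature, in the dark | measured by = fluorescence, 480/540 nm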
Rpn11 inh – Rpn11 (human) deubiquitinase inhibition; human 26S proteasome, Ub4-pepOG fluorescence polarization; 20S core pre-blocked with epoxomicin; O00487; AID 588493; 0.59% of 360,000 active; inhibition, % at 20 µM;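 active = inhibition at 20 µM, scaled to each plate's controls, above about 33%, limit read from the data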
Target sequence (O00487 whole entry, looked up): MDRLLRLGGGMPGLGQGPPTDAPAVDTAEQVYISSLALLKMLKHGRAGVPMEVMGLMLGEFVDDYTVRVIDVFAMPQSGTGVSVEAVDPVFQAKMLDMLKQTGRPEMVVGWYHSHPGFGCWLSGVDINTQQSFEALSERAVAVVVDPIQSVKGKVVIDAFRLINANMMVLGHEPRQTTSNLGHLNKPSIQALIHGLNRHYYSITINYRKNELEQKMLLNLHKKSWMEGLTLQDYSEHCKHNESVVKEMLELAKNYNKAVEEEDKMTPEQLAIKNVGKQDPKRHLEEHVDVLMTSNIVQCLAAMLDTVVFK
LMPTP block – LMPTP (human) inhibition. inhibition, % at 20 µM. 0.22% of 360,000 active. P24666. recombinant LMPTP-A, OMFP fluorogenic substrate, fluorescence intensity;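 active = compounds that cut the enzyme signal by at least half of the control window in the single-dose screen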
Target sequence (P24666 whole entry, looked up): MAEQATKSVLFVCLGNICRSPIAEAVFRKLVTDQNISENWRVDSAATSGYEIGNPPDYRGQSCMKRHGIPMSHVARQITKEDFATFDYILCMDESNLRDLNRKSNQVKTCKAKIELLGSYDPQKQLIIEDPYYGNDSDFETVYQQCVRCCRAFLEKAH
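Test system: LMPTP-A phosphatase enzyme. Amount: LMPTP-A at 0.625 nM final in the reaction. Reagent: OMFP substrate, 400 µM final. Times: 50 min at room temperature. Signal: endpoint fluorescence intensity from OMFP dephosphorylation. Read-out basis: % inhibition. Benchmarks: no-enzyme and uninhibited controls.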
Rpn11 confirm – confirmation of human proteasome Rpn11 inhibitors; shares compounds with Rpn11 inh; purified human 26S proteasome, Ub4-pepOG fluorescence polarization; proteasome pretreated with epoxomicin; inhibition, % at 20 µM; 29% of 1,900 active
MMP-2 inh – blocks human MMP-2, flagging nonselective RPN11 hits; recombinant MMP-2, FRET peptide cleavage fluorescence; AID 602330; 4% of 1,900 active; shares compounds with Rpn11 inh; inhibition, % at 20 µM;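 note: human MMP-2 activated beforehand with APMA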
Thrombin inh – blocks bovine thrombin, flagging nonselective RPN11 hits. shares compounds with Rpn11 inh. bovine thrombin cleavage of Ub4-pepOG, fluorescence polarization. inhibition, % at 20 µM. 13% of 1,900 active. AID 602333;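 active = mean inhibition at least 40% at 20 µM, or signal 3 deviations below plate average, so some actives read negative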
STEP conf – STEP (human) phosphatase inhibition, single concentration confirmation; shares compounds with STEP inh; recombinant STEP, OMFP fluorogenic substrate, fluorescence; inhibition, % at 20 µM; 32% of 520 active; call rule not given here
Large screens that a line does not name were inactive (follow-up assays come after a bar, where shown); ! = not active in a repeat. An excerpt weighted towards active compounds, which were near 2.3% of everything screened. Cut-off read from the data, not from the text of the source, unless noted: active = inhibition above about 40%; inactive = the rest.

Cc1ccccc1-n1nc(CSc2nc3ccccc3[nH]2)c(-c2ccccc2)c1N	STEP inh 58 | STEP conf inactive
CC1(c2nnc(Cc3ccccc3)o2)CC(c2ccncc2)=NO1 (stereo unspecified)	none
O=C(CSc1nc2ncc(Cl)cc2[nH]1)N1CCC(Cc2ccccc2)CC1	none
CC(C)[C@H](NC(=O)N1CC(=O)Nc2ccccc21)C(=O)Nc1nccs1	STEP inh 92 | STEP conf inactive
CCN(CC)S(=O)(=O)c1ccc2oc(C(=O)NCc3ccc(C)cc3)c(C)c2c1	STEP inh 61 | STEP conf inactive
Cc1ccc2oc(=O)c(/C=C(\O)C(C)(C)C)nc2c1	none
CC(=O)Nc1ccc2c(c1)nc1n2CCOC1	none
O=C(Nc1ccc2oc(-c3ccncc3)nc2c1)c1ccc(Br)o1	STEP inh 67, Rpn11 inh 76 | Rpn11 confirm inactive | MMP-2 inh inactive | Thrombin inh inactive | STEP conf inactive
CC1(C)CC(NC(=S)Nc2ccc(S(N)(=O)=O)cc2)CC(C)(C)N1	STEP inh 63 | STEP conf inactive
CC1CCN(c2ccc3c(c2)S(=O)(=O)c2cccc(C(=O)NC4CCCCC4)c2C3=O)CC1	Rpn11 inh 88 | Rpn11 confirm 44 | MMP-2 inh inactive | Thrombin inh inactive
CN(CCNC(=O)c1cc2c(=O)n(C)c3ccccc3c2n1C)Cc1ccccc1	none
COc1cccc(NC(=O)c2ccc3nc(C)c(N(C)Cc4ccc(NC(C)=O)cc4)n3c2)c1	none (no result: Scp-1 inhibitor)
Oc1c(CN2CCCCC2)cc(COCc2ccccc2)c2cccnc12	Rpn11 inh 75.8 | Rpn11 confirm inactive | MMP-2 inh inactive | Thrombin inh inactive
CS(=O)(=O)N(CC(=O)Nc1ccc2c(c1)OCCO2)c1ccc2c(c1)OCO2	Rpn11 inh 150 | Rpn11 confirm inactive | MMP-2 inh inactive | Thrombin inh inactive
N#CC1(NC(=O)COc2cc(F)ccc2[N+](=O)[O-])CCCCC1	none
COc1ccc(S(=O)(=O)Nc2noc3ccccc23)cc1	STEP inh 84 | STEP conf inactive
O=C(O)c1ccc(NC(=S)NC(=O)c2ccc(-c3ccc(Br)cc3)o2)cc1	SUMO1-SIM PPI 86, STEP inh 97, Rpn11 inh 145, LMPTP block 80 | Rpn11 confirm 74 | MMP-2 inh inactive | Thrombin inh inactive | STEP conf inactive
CN1CCN(C(=O)/C=C/c2ccc([N+](=O)[O-])o2)CC1	none
CN1C(=O)c2cccc3c(Cl)ccc(c23)C1=O	none
CC(C)(C)c1ccc(/C=N/N2C(=O)CSC2=S)cc1	Rpn11 inh 48.0 | Rpn11 confirm inactive | MMP-2 inh inactive | Thrombin inh inactive
CS(=O)(=O)N(Cc1ccc(C(=O)NCCSc2ccccn2)cc1)c1ccccc1	STEP inh 44 | STEP conf inactive
CC(C)C1C(c2ccccc2)NC(c2ccccc2)CC1(O)c1ccc(F)cc1 (stereo unspecified)	none
CCc1ccc(C(=O)COC(=O)c2ccc(-c3nnc(-c4ccccc4)o3)cc2)cc1	Rpn11 inh 44 | Rpn11 confirm inactive | MMP-2 inh inactive | Thrombin inh inactive
O=Cc1ccc(-c2cccs2)s1	none
CCOC(=O)CNC(=O)N(CCOC)CC1CCCN(C2Cc3ccccc3C2)C1 (stereo unspecified)	none
CN1CCN(c2ccc(-c3cc(NC=O)c4ncc(-c5ccc(F)c(Cl)c5)n4c3)cc2)CC1	Rpn11 inh 48.5 (no result: Scp-1 inhibitor) | Rpn11 confirm inactive | MMP-2 inh inactive | Thrombin inh inactive
Nc1nn2c(-c3ccccc3)cc(=O)[nH]c2c1N=Nc1ccc(O)cc1	none
Cc1c(NC(=O)c2cccc(-c3cc4ccccc4oc3=O)c2)cccc1-c1nc2ncccc2o1	Rpn11 inh 137.9 | Rpn11 confirm 109.5 | MMP-2 inh inactive | Thrombin inh inactive
CCOc1cc(/C=C2\SC(=S)N(NC(=O)c3cccnc3)C2=O)ccc1O	Rpn11 inh 78.3 | Rpn11 confirm 83.3 | MMP-2 inh inactive | Thrombin inh 62.0
CCC(=Cc1ccccc1O)c1ccncc1	none
COc1cc2c(cc1OC)C(C(=O)O)C(c1ccc(C)o1)N(C)C2=O (stereo unspecified)	STEP inh 56 | STEP conf inactive
O=C(Nc1ccc2oc(-c3ccncc3)nc2c1)c1ccc2c(c1)OCO2	SUMO1-SIM PPI 44, STEP inh 74, Rpn11 inh 169, LMPTP block 67 | Rpn11 confirm inactive | MMP-2 inh inactive | Thrombin inh inactive | STEP conf inactive
CCC1=[N+](CC(=O)c2ccc(C)cc2)CCn2c(C)ccc21	none
c1ccc(CNc2nc(NCc3cccs3)nc3ccsc23)cc1	none (no result: Scp-1 inhibitor)
CC(C)(C)c1ccc(S(=O)(=O)NC(=O)C2(C)CCN2C(=O)C2CC2)cc1 (stereo unspecified)	none (no result: Scp-1 inhibitor)
O=C(NCCc1ccccc1)c1cccc2c1C(=O)c1ccc(N3CCOCC3)cc1S2(=O)=O	none
O=C(CN1CCCc2ccccc21)N/N=C/c1ccccc1	Rpn11 inh 65.5 | Rpn11 confirm inactive | MMP-2 inh inactive | Thrombin inh inactive
O=C(NCC1CCCO1)C(c1ccncc1)N(Cc1cccs1)C(=O)Cn1nnc(-c2ccc(F)cc2)n1 (stereo unspecified)	none
Cc1ccc(C(C(=O)Nc2ccc3c(c2)OCO3)N(C)C(=O)/C=C\c2ccc3c(c2)OCO3)cc1 (stereo unspecified)	none
COc1ccc(-c2csc(NC(=O)c3c(C)noc3C)n2)cc1OC	none (no result: Scp-1 inhibitor)
CN1CCc2c(sc(/N=C/c3c[nH]c4ccccc34)c2C(N)=O)C1	SUMO1-SIM PPI 92, STEP inh 51, Rpn11 inh 114, LMPTP block 67 | Rpn11 confirm inactive | MMP-2 inh inactive | Thrombin inh inactive | STEP conf inactive
Cc1cc(C)c(-c2nc3ccccc3s2)[nH]1	Rpn11 inh 59.9 | Rpn11 confirm inactive | MMP-2 inh inactive | Thrombin inh inactive
N/C(=N\OC(=O)c1cccc2ccccc12)c1cccc([N+](=O)[O-])c1	STEP inh 62, Rpn11 inh 81 | Rpn11 confirm inactive | MMP-2 inh inactive | Thrombin inh inactive | STEP conf 24

Screening results as filed in PubChem BioAssay.
